The target of experiment [1] is T1, Fatty-acid amide hydrolase 1 (Rattus norvegicus) (UniProt P97612).
T1 sequence (whole entry): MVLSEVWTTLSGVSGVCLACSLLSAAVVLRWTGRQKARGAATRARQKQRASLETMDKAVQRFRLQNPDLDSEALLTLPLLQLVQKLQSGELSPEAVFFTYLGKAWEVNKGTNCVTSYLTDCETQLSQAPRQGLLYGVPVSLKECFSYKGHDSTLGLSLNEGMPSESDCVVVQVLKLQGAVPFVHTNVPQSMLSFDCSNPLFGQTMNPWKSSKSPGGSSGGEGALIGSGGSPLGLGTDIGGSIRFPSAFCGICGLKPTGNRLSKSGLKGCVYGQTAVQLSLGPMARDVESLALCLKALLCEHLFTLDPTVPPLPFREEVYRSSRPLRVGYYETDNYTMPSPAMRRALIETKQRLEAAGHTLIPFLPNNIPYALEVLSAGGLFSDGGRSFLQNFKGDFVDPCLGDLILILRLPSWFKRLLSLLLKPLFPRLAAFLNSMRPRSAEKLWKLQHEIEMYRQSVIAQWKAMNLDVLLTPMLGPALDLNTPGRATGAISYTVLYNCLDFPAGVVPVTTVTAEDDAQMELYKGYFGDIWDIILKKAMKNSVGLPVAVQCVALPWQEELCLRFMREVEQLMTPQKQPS
Kind of experiment: Irreversible inhibition of His-tagged rat FAAH N-terminal transmembrane-deleted truncated form expressed in Escherichia coli assessed as ratio of Kinact to Ki by GDH-coupled FAAH assay. In short, it runs like this: (§1)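 Irreversible potency was measured as the second-order rate constant kinact/Ki in an enzyme-coupled FAAH assay (human or rat enzyme). Values are the average of at least two independent determinations ±SD.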

Experiment [2] has as its target T2, Fatty-acid amide hydrolase 1 (Homo sapiens) (UniProt O00519).
T2 sequence (whole entry): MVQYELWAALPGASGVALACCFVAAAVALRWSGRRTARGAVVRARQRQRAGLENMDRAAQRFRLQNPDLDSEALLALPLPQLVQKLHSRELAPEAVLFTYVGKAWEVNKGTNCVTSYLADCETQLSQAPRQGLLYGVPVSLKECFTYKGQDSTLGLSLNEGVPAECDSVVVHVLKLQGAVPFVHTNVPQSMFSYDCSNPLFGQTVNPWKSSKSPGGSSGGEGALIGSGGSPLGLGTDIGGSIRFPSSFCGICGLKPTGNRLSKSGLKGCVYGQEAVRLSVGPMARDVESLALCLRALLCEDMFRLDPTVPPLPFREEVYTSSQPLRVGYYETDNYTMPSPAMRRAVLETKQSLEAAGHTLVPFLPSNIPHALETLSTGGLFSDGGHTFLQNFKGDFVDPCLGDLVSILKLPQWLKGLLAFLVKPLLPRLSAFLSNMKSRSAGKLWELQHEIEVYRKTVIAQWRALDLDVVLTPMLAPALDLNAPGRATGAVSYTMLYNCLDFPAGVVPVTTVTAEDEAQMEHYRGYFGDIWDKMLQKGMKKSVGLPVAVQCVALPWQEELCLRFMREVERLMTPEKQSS
Briefly: Irreversible inhibition of His-tagged human FAAH N-terminal transmembrane-deleted truncated form expressed in Escherichia coli assessed as ratio of Kinact to Ki by GDH-coupled FAAH assay. The procedure, abridged: as §1

The species named for experiment [3] is Rattus norvegicus. As to conditions: Sprague-Dawley, 10 mg/kg.
The target in experiment [4] is T3, Cytochrome P450 3A4 (Homo sapiens, UniProt P08684). Kind of experiment: Inhibition of CYP3A4 uisng testosterone substrate. The format is ADME. In short, it runs like this:
(§2)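 CYP inhibition was tested in human liver microsomes with relevant probe substrates.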

Experiment [5] deals with Cytochrome P450 2D6 (Homo sapiens, UniProt P10635). Briefly: Inhibition of CYP2D6. The format is ADME. In short, it runs like this:
as §2

Experiment [6] addresses T3, Cytochrome P450 3A4. Briefly: Inhibition of CYP3A4 uisng midazolam substrate. The format is ADME. The procedure, abridged:
as §2

For experiment [7], the system named is Rattus norvegicus. Kind of experiment: Antihyperalgesic activity in orally dosed Sprague-Dawley rat model of complete Freund's adjuvant-induced inflammatory pain model assessed as reduction in mechanical allodynia measured 4 hrs post dose. Format: functional. The procedure, abridged:
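CFA was injected subcutaneously into the plantar surface of the rat hind paw. Oral dosing at 0.1-10 mg/kg began 5 days post-injection, once mechanical paw withdrawal threshold had fallen. Mechanical allodynia was read as paw withdrawal threshold 4 h after dosing. n=8 rats per group; significance versus vehicle-treated groups at p<0.05.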

The species named for experiment [8] is Homo sapiens. Briefly: Inhibition of fluorophosphonate-reactive 55/65 kDa serine proteases in human liver soluble proteomes at 100 uM by competitive activity based protein profiling. The procedure, abridged:
(§3)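 Competitive activity-based protein profiling of human or mouse liver soluble proteome. Proteome was treated with inhibitor at 10 or 100 μM, or DMSO, then labelled with FP-rhodamine. Serine hydrolases were resolved on gel and read by fluorescent gel imaging. Bands with reduced labelling intensity in the presence of inhibitor were scored as targets.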

Experiment [9] is filed under the species Mus musculus. Kind of experiment: Inhibition of fluorophosphonate-reactive 55/65 kDa serine proteases in mouse liver soluble proteomes at 100 uM by competitive activity based protein profiling. The procedure, abridged: as §3
Experiment [10] deals with T2, Fatty-acid amide hydrolase 1 (Homo sapiens). As to conditions: 100 uM.
Experiment [11] deals with T4, Fatty-acid amide hydrolase 1 (Mus musculus) (UniProt O08914).
T4 sequence (whole entry): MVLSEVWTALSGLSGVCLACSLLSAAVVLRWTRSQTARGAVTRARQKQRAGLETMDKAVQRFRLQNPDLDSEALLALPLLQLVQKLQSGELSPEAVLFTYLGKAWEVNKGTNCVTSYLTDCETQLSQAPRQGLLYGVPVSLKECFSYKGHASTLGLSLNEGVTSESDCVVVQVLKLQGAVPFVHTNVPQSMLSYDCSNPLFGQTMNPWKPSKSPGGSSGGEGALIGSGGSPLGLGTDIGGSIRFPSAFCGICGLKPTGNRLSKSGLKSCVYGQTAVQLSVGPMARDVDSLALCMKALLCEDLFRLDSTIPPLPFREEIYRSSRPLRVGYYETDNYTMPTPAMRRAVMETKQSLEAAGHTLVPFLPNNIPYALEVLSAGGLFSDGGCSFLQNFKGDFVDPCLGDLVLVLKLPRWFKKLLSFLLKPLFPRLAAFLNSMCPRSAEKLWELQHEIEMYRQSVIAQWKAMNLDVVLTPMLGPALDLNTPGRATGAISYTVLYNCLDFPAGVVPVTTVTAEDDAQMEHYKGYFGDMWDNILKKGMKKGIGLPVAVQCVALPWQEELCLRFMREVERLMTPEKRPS
Kind of experiment: Inhibition of FAAH in mouse brain membrane proteomes at 10 uM by competitive activity based protein profiling. Format: cell membranes. The procedure, abridged:
(§4)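 Competitive activity-based protein profiling used human and mouse brain membrane and soluble liver proteomes. Each was treated with compound at 10 or 100 μM or with DMSO, then labelled with FP-rhodamine. Serine hydrolases were resolved on fluorescent gels. Enzymes with reduced labelling intensity in the presence of inhibitor were scored as targets.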

Experiment [12] addresses T2, Fatty-acid amide hydrolase 1 (Homo sapiens). As to conditions: 10 uM.
The target in experiment [13] is T4, Fatty-acid amide hydrolase 1 (Mus musculus). Briefly: Inhibition of FAAH in mouse brain membrane proteomes at 100 uM by competitive activity based protein profiling. Format: cell membranes. In short, it runs like this: as §4

The source made the active and inactive calls.

What is called IC50 is the concentration that gives 50% inhibition. A higher IC50 goes with a need for much substance.

Cytochrome P450 2D6, sequence (P10635 whole entry): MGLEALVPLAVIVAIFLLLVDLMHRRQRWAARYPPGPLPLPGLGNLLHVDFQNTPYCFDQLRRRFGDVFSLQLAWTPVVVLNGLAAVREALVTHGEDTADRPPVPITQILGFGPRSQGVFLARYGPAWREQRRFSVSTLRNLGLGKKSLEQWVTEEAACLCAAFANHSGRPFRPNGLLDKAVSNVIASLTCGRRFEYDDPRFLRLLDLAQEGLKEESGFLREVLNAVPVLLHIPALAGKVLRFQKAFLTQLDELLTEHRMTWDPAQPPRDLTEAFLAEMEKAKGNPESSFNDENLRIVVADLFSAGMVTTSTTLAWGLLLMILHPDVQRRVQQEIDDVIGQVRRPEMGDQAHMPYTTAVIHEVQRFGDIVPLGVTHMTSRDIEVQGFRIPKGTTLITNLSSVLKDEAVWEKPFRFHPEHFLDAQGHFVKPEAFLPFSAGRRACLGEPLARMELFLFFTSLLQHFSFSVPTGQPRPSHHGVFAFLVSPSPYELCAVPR
T3 sequence (P08684 whole entry): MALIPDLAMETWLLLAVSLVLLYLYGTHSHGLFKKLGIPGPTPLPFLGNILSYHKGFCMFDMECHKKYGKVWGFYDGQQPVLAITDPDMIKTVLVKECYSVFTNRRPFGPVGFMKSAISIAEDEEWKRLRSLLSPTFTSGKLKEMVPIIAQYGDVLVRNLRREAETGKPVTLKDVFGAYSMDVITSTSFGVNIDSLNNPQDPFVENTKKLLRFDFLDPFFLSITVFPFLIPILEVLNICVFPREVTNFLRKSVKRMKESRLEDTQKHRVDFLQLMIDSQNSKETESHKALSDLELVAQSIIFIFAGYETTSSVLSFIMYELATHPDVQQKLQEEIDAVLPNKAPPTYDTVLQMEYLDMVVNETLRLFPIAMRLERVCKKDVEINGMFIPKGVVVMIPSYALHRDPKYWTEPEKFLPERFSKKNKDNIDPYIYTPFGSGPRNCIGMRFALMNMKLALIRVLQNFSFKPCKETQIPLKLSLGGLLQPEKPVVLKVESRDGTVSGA

Take `Cc1cccnc1Oc1cccc(C=C2CCN(C(=O)Nc3cccnn3)CC2)c1`: the Ratio in experiment [1] amounted to 256 M⁻¹ s⁻¹; in experiment [2] it was 2200 M⁻¹ s⁻¹.

In the case of `CCOc1ccc(Oc2cccc(C=C3CCN(C(=O)Nc4cccnn4)CC3)c2)nc1`, the Ratio in experiment [1] was 11700 M⁻¹ s⁻¹; in experiment [2] it was 9230 M⁻¹ s⁻¹.

As for `COc1ccc2cc([C@H](C)C(=O)O)ccc2c1`, the inhibition result in experiment [3] is “Active”.

In the case of `O=C(Nc1cccnc1)N1CCC(Cc2cccc(Oc3ccc(C(F)(F)F)cn3)c2)C1` (centres undefined), the Ratio in [2] was 88 M⁻¹ s⁻¹.

For the compound `O=C(Nc1cnccn1)N1CCC(=Cc2cccc(Oc3ccc(C(F)(F)F)cn3)c2)CC1`, the results for the Ratio in experiment [1] and in experiment [2] were 23700 M⁻¹ s⁻¹ and 42600 M⁻¹ s⁻¹, respectively. Further, the half-inhibitory concentration (IC50) in experiment [4] stood at 23.5 µM; in experiment [5], 25.1 µM; in experiment [6], 30 µM.

Consider `Cc1noc(NC(=O)N2CCC(=Cc3cccc(Oc4ccc(C(F)(F)F)cn4)c3)CC2)c1C`, for which the Ratio in [1] is 54400 M⁻¹ s⁻¹; in experiment [2] it was 7990 M⁻¹ s⁻¹.

With `O=C(Nc1cccnn1)N1CCC(=Cc2cccc(Oc3ccc(C4CC4)cn3)c2)CC1`, the Ratio was determined as 46300 M⁻¹ s⁻¹ in experiment [1] and 28800 M⁻¹ s⁻¹ in [2].

With `Cc1ccc(Oc2cccc(C=C3CCN(C(=O)Nc4cccnn4)CC3)c2)nc1`, the Ratio in experiment [1] turned out to be 5530 M⁻¹ s⁻¹; in [2], 21500 M⁻¹ s⁻¹.

With `O=C(Nc1cccnc1)N1CCC/C(=C\c2cccc(Oc3ccc(C(F)(F)F)cn3)c2)C1`, the Ratio came out at 233 M⁻¹ s⁻¹ in experiment [1] and 1150 M⁻¹ s⁻¹ in experiment [2].

Regarding `O=C(Nc1cccnc1)N1CCC/C(=C/c2cccc(Oc3ccc(C(F)(F)F)cn3)c2)C1`, the Ratio in experiment [1] is 22 M⁻¹ s⁻¹; in experiment [2] it was 35 M⁻¹ s⁻¹.

Regarding `O=C(Nc1cccnn1)N1CCC(=Cc2cccc(Oc3ccc(C(F)(F)F)cc3)c2)CC1`, the Ratio is 22900 M⁻¹ s⁻¹ in [1] and 18900 M⁻¹ s⁻¹ in [2].

In the case of `O=C(Nc1ccccc1)N1CCC(=Cc2cccc(Oc3ccc(C(F)(F)F)cn3)c2)CC1`, the Ratio is 584 M⁻¹ s⁻¹ in experiment [1] and 4800 M⁻¹ s⁻¹ in experiment [2].

In the case of `O=C(Nc1cccnc1)N1CC/C(=C\c2cccc(Oc3ccc(C(F)(F)F)cn3)c2)C1`, the Ratio in experiment [2] was 144 M⁻¹ s⁻¹.

In the case of `Cc1ccc(NC(=O)N2CCC(=Cc3cccc(Oc4ccc(C(F)(F)F)cn4)c3)CC2)cn1`, the values for the Ratio in experiment [1] and in [2] were 5210 M⁻¹ s⁻¹ and 13100 M⁻¹ s⁻¹, respectively. The IC50 in [4] turned out to be 3 µM; in [5] it was 1.6 µM; in experiment [6], 11.8 µM.

Turning to `O=C(Nc1cccnn1)N1CCC(=Cc2cccc(Oc3ccc(C(F)(F)F)nc3)c2)CC1`, the Ratio in [1] was 2020 M⁻¹ s⁻¹; in experiment [2], 26600 M⁻¹ s⁻¹.

For `Cc1ccnc(Oc2cccc(C=C3CCN(C(=O)Nc4cccnn4)CC3)c2)c1`, the Ratio in experiment [2] is 1580 M⁻¹ s⁻¹.

As to `O=C(Nc1cccnn1)N1CCC(=Cc2cccc(Oc3ccccc3)c2)CC1`, the Ratio in [1] amounted to 1900 M⁻¹ s⁻¹; in [2], 1530 M⁻¹ s⁻¹.

On to `Cc1cccc(Oc2cccc(C=C3CCN(C(=O)Nc4cccnn4)CC3)c2)n1`, for which the Ratio in [1] amounted to 586 M⁻¹ s⁻¹; in experiment [2], 1090 M⁻¹ s⁻¹.

Take `O=C(Nc1ccccn1)N1CCC(=Cc2cccc(Oc3ccc(C(F)(F)F)cn3)c2)CC1`: the Ratio was 563 M⁻¹ s⁻¹ in experiment [1] and 6090 M⁻¹ s⁻¹ in [2].

On to `O=C(Nc1cccnc1)N1CCC(Cc2cccc(Oc3ccc(C(F)(F)F)cn3)c2)CC1`, for which the MED in experiment [7] was found to be 3 mg/kg.

Turning to `O=C(Nc1noc2ccccc12)N1CCC(=Cc2cccc(Oc3ccc(C(F)(F)F)cn3)c2)CC1`, the Ratio turned out to be 30200 M⁻¹ s⁻¹ in experiment [1] and 3930 M⁻¹ s⁻¹ in experiment [2].

On to `O=C(Nc1cccnc1)N1CCC(=Cc2cccc(Oc3ccc(C(F)(F)F)cn3)c2)CC1`, for which the Ratio was found to be 15100 M⁻¹ s⁻¹ in experiment [1] and 21600 M⁻¹ s⁻¹ in [2]. Besides, the half-maximal inhibitory concentration (IC50) in experiment [4] worked out at 0.8 µM; in experiment [5], 1.4 µM; in experiment [6], 4.3 µM.

Turning to `NC(=O)c1cccc(-c2cccc(OC(=O)NC3CCCCC3)c2)c1`, the inhibition result in [8], in [9], in experiment [10], in experiment [11], in experiment [12] and in experiment [13] was “Active” in each case.

Regarding `O=C(Nc1cccnc1)N1CC/C(=C/c2cccc(Oc3ccc(C(F)(F)F)cn3)c2)C1`, the Ratio in [2] is under 16 M⁻¹ s⁻¹.

Consider `COc1ccc(NC(=O)N2CCC(=Cc3cccc(Oc4ccc(C(F)(F)F)cn4)c3)CC2)cn1`, for which the Ratio is 11400 M⁻¹ s⁻¹ in [1] and 16000 M⁻¹ s⁻¹ in experiment [2].

For `O=C(Nc1cccnc1)N1CC(=Cc2cccc(Oc3ccc(C(F)(F)F)cn3)c2)C1`, the Ratio in experiment [1] was found to be 173 M⁻¹ s⁻¹; in [2], 298 M⁻¹ s⁻¹.

The values above are taken from ChEMBL document CHEMBL1649098 (ACS Med Chem Lett, 2011).
